Measured values from ChEMBL document CHEMBL4725495, “Resorufin Enters the Photodynamic Therapy Arena: A Monoamine Oxidase Activatable Agent for Selective Cytotoxicity” (ACS Med Chem Lett, 2020).
Activity calls are given as the source filed them. No cut-off for these calls is given here.

What was measured:
SH-SY5Y [1] = assay: Photocytotoxicity against human SH-SY5Y cells assessed as cell viability in dark at 2.5 uM measured after 24 hrs by MTT assay; type: functional, cell-based
In short: (§1)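 Cells incubated with varying R1 concentrations and kept in the dark in parallel with irradiated plates; viability by MTT assay.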

[2] = target: T1, Amine oxidase [flavin-containing] B (Homo sapiens, UniProt P27338); assay: Prodrug activation assessed as MAO-B (unknown origin) mediated drug activation measured increase in emission signal at 620 nm at 10 uM over 3 hrs by fluorescence spectroscopy
T1 sequence (P27338 whole entry): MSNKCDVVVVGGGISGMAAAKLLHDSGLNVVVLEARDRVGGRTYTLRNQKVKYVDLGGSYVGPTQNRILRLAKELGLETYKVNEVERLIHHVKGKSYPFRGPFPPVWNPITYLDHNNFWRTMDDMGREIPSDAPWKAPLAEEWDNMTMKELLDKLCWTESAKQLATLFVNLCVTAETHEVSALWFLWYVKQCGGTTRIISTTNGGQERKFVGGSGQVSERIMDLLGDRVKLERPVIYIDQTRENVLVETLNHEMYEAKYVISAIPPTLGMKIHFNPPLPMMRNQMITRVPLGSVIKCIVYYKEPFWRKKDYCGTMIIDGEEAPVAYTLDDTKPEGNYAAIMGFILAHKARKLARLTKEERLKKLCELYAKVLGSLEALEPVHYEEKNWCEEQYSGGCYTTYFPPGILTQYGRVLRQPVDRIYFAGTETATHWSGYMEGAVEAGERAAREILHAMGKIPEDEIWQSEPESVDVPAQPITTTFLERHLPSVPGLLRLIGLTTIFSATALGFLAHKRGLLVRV

[3] = target: T2, Amine oxidase [flavin-containing] A (Homo sapiens, UniProt P21397); assay: Prodrug activation assessed as MAO-A (unknown origin) mediated drug activation by measuring red shift of absorption maxima at 588/595 nm at 10 uM for 3 hrs by absorption spectroscopy
T2 sequence (P21397 whole entry): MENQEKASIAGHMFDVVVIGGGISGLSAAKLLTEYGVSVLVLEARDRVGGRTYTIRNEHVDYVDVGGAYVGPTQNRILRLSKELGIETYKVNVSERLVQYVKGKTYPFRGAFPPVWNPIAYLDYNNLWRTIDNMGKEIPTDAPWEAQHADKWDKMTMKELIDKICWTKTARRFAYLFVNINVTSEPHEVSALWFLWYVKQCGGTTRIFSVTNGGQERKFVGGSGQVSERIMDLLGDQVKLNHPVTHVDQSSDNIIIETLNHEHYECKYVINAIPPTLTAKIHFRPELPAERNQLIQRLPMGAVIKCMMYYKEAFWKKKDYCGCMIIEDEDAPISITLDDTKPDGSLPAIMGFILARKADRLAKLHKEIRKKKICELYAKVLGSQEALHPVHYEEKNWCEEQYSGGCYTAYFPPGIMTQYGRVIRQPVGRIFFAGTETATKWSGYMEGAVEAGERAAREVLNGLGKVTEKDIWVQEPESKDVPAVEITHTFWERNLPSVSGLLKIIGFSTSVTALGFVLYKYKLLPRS

[4] = Photocytotoxicity against […] cells assessed as cell viability in dark at 2.5 uM measured after 24 hrs by MTT assay; type: cell-based; conditions: nih3t3, 24 h; in short: as §1
[5] = Photostability in pH 7.4 PBS buffer at 408/500 nm irradiated with 595 nm LED for 4 hrs; type: physicochemical; conditions: pH 7.4, 4 h
SH-SY5Y [6] = assay: Induction of apoptosis in human SH-SY5Y cells assessed as early apoptotic cells level irradiated with 595 nm LED for 4 hrs at 2.5 uM by Annexin V-FITC/PI staining based confocal microscopy; type: functional, cell-based
In short: (§2)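 SH-SY5Y cells incubated with R1 (2.5 μM), kept dark or irradiated 4 h with 595 nm LED (20 mW/cm2), then stained with annexin V-FITC (green, early apoptosis) and propidium iodide (red, late apoptotic/necrotic); confocal imaging.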

SH-SY5Y [7] = assay: Photocytotoxicity against human SH-SY5Y cells assessed as cell viability at 2.5 uM irradiated with 595 nm LED for 4 hrs measured after 24 hrs by MTT assay; type: functional; conditions: light or radiation study, read-out: Activity
In short: (§3)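 Cells incubated with varying R1 concentrations, then irradiated 4 h with 595 nm LED (20 mW/cm2); viability read by MTT assay; IC50 from concentration–viability curves.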

NIH3T3 = assay: Induction of ROS production in […] cells irradiation with LED light for 30 mins measured after 3 hrs by DCFH-DA staining based fluorescence microscopy; type: functional, cell-based
In short: (§4)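 Cells loaded with R1 for 3 h and with DCFH2-DA ROS sensor, then irradiated 30 min with LED (20 mW/cm2); green emission from oxidized sensor imaged by fluorescence microscopy.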

SH-SY5Y [8] = assay: Induction of apoptosis in human SH-SY5Y cells assessed as necrotic cells level irradiated with 595 nm LED for 4 hrs at 2.5 uM by Annexin V-FITC/PI staining based confocal microscopy; type: functional, cell-based; in short: as §2
SH-SY5Y [9] = assay: Photocytotoxicity against human SH-SY5Y cells assessed as reduction in cell viability for 30 mins followed by irradiation with LED light after 30 mins by MTTassay; type: functional, cell-based; conditions: light or radiation study, 0.5 h
In short: (§5)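 Cells incubated with varying R1 concentrations, then irradiated 30 min with 595 nm LED (20 mW/cm2); viability by MTT assay; IC50 from curves.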

[10] = target: T2, Amine oxidase [flavin-containing] A; assay: Prodrug activation assessed as MAO-A (unknown origin) mediated drug activation measuring increase in emission signal at 620 nm at 10 uM over 3 hrs by fluorescence spectroscopy
MCF7 = assay: Photocytotoxicity against human MCF-7 cells assessed as reduction in cell viability irradiated with 595 nm LED for 4 hrs measured after 24 hrs by MTT assay; type: functional, cell-based; conditions: MCF7, light or radiation study; in short: as §3
SH-SY5Y [11] = assay: Induction of ROS production in human SH-SY5Y cells irradiation with LED light for 30 mins measured after 3 hrs by DCFH-DA staining based fluorescence microscopy in presence of clorgyline; type: functional, cell-based
In short: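 SH-SY5Y cells pretreated 30 min with clorgyline (0.1 μM), then incubated 3 h with R1 plus DCFH2-DA sensor and irradiated 30 min with LED (20 mW/cm2); green fluorescence imaged.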

SH-SY5Y [12] = assay: Induction of ROS production in human SH-SY5Y cells assessed as green emission irradiation with LED light after 30 mins in presence of NaN3 measured after 3 hrs incubation by DCFH-DA staining based fluorescence microscopy; type: functional, cell-based
In short: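 SH-SY5Y cells pretreated with NaN3 as 1O2 quencher, then incubated with R1 and DCFH2-DA and irradiated with LED (20 mW/cm2); sensor green emission imaged by fluorescence microscopy.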

[13] = Photocytotoxicity against […] cells assessed as cell viability at 2.5 uM irradiated with 595 nm LED for 4 hrs measured after 24 hrs by MTT assay; type: cell-based, NIH3T3; conditions: read-out: Activity; in short: as §3
[14] = Induction of singlet oxygen generation using PBS buffer assessed as decrease in absorbance of ADMDA at 380 nm irradiated with 595 nm LED; type: functional
In short: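 R1 (10 μM) pretreated with MAO-A or MAO-B (20 μg/mL) in PBS pH 7.4, 1% DMSO, with water-soluble anthracene trap ADMDA; kept dark 2 min, then irradiated with 595 nm LED (20 mW/cm2); ADMDA absorbance at 380 nm followed.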

[15] = Photocytotoxicity against […] cells assessed as reduction in cell viability for 30 mins followed by irradiation with LED light after 30 mins by MTTassay; type: cell-based; conditions: nih3t3, 0.5 h; in short: as §5
SH-SY5Y [16] = assay: Induction of apoptosis in human SH-SY5Y cells assessed as late apoptotic cells level irradiated with 595 nm LED for 4 hrs at 2.5 uM by Annexin V-FITC/PI staining based confocal microscopy; type: functional, cell-based; in short: as §2
SH-SY5Y [17] = assay: Photocytotoxicity against human SH-SY5Y cells assessed as reduction in cell viability irradiated with 595 nm LED for 4 hrs measured after 24 hrs by MTT assay; type: functional, cell-based; conditions: light or radiation study; in short: as §3
SH-SY5Y [18] = assay: Induction of ROS production in human SH-SY5Y cells assessed as green emission irradiation with LED light for 30 mins measured after 3 hrs incubation by DCFH-DA staining based fluorescence microscopy; type: functional, cell-based; in short: as §4
SH-SY5Y [19] = assay: Induction of apoptosis in human SH-SY5Y cells assessed as apoptotic cells incubated in dark for 4 hrs at 2.5 uM by Annexin V-FITC/PI staining based confocal microscopy; type: functional, cell-based; in short: as §2
SH-SY5Y [20] = assay: Induction of ROS production in human SH-SY5Y cells in dark measured 3 hrs by DCFH2-DA fluorescence assay relative to control
[21] = Photocytotoxicity against […] cells assessed as reduction in cell viability irradiated with 595 nm LED for 4 hrs measured after 24 hrs by MTT assay; type: cell-based; conditions: NIH3T3, light or radiation study; in short: as §3

With NCCCOc1ccc2nc3ccc(=O)cc-3oc2c1I the Activity (SH-SY5Y [1]) was “inactive”, the Activity [2] was “Not Active” and the Activity [3] was “Active”. The Activity [4] was “Non-Toxic”, the Stabilty [5] was “Stable” and the Activity (SH-SY5Y [6]) was “Active”. For the same compound, the viability at 2.5 µM (SH-SY5Y [7]) was 3%, the Activity (NIH3T3) was “inactive” and the Activity (SH-SY5Y [8]) was “Active”. The IC50 (SH-SY5Y [9]) was 1900 nM, the Activity [10] was “Not Active” and the IC50 (MCF7) was 4000 nM. For the same compound, the Activity (SH-SY5Y [11]) was “inactive”, the Activity (SH-SY5Y [12]) was “inactive” and the viability at 24 h, 2.5 µM [13] was 70%. The Activity [14] was “inactive”, the Activity [15] was “Non-Toxic” and the Activity (SH-SY5Y [16]) was “Active”. The IC50 (SH-SY5Y [17]) was 420 nM, the Activity (SH-SY5Y [18]) was “Active” and the Activity (SH-SY5Y [19]) was “inactive”. For the same compound, the Activity (SH-SY5Y [20]) was “inactive” and the IC50 [21] was 6500 nM.
